Among the data in ChEMBL document CHEMBL2429806, “Designed Trpzip-3 β-Hairpin Inhibits Amyloid Formation in Two Different Amyloid Systems” (ACS Med Chem Lett, 2013) are inhibition values, retold here.

As a reminder, the inhibition is the change of the read-out against control, counted positive when it falls.

A value given as a limit tells only on which side of the number the result lay.

The target of this assay is Transthyretin (Homo sapiens) (UniProt P02766). Kind of assay: Inhibition of transthyretin (unknown origin) aggregation at 2 mol equiv measured at 36 hrs by congo red assay relative to control. In outline:
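TTR aggregation was induced at pH 4.5 with or without the test agent. Aggregation was scored by Congo red at its peak, 36 h. Thioflavin T was not usable because dissolved, filtered TTR gives high background fluorescence.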

As for `O=C(O)c1cc(-c2ccc(F)cc2F)ccc1O`, the inhibition was greater than 90%.
